Measured values published in ChEMBL document CHEMBL3045553, “Isolation and antifungal activity of 4-phenyl-3-butenoic acid from Streptomyces koyangensis strain VK-A60” (2005).
The source made the active and inactive calls. The rule behind the calls is not given here.

Experiments:
[1] = tested on: Colletotrichum orbiculare; assay: […] antifungal activity against Colletotrichum orbiculare on […] assessed as inhibition of anthracnose development at 500 ug/mL; type: functional, organism-based
Bacillus subtilis = assay: Antibacterial activity against Bacillus subtilis subsp. subtilis assessed as inhibition of microbial growth by microtiter broth dilution method; type: functional
Summary of the method: (§1)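 Broth microdilution in 24-well plates. Inoculum of 10⁴ CFU/mL, 10 µL per well, in 1 mL potato dextrose broth or nutrient broth. Compound in methanol, 0–100 µg/mL. Incubated at 22–28 °C for 2–5 days and compared with a compound-free growth control. MIC is the lowest concentration showing no growth.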

Saccharomyces cerevisiae = assay: Antifungal activity against Saccharomyces cerevisiae assessed as inhibition of microbial growth by microtiter broth dilution method; type: functional; summary of the method: as §1
Candida albicans = assay: Antifungal activity against Candida albicans assessed as inhibition of microbial growth by microtiter broth dilution method; type: functional; summary of the method: as §1
Rhizoctonia solani = assay: Antifungal activity against Rhizoctonia solani assessed as inhibition of microbial growth by microtiter broth dilution method; type: functional
Summary of the method: (§2)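 Spore or zoospore suspension, 10 µL, added to wells of a 24-well dish holding 1 mL potato dextrose broth or nutrient broth. Compound dissolved in methanol and tested over 0–100 µg/mL. Plates held at 22–28 °C and read after 2–5 days against an untreated inoculated control. MIC is the lowest concentration with no visible growth.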

Sclerotinia sclerotiorum = assay: Antifungal activity against Sclerotinia sclerotiorum assessed as inhibition of microbial growth by microtiter broth dilution method; type: functional; summary of the method: as §2
Globisporangium ultimum = assay: Antifungal activity against Pythium ultimum assessed as inhibition of microbial growth by microtiter broth dilution method; type: functional; summary of the method: as §2
Phytophthora capsici = assay: Antifungal activity against Phytophthora capsici assessed as inhibition of microbial growth by microtiter broth dilution method; type: functional; summary of the method: as §2
Pyricularia grisea = assay: Antifungal activity against Magnaporthe grisea assessed as inhibition of microbial growth by microtiter broth dilution method; type: functional
Summary of the method: (§3)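 24-well broth dilution. 10 µL of spore or cell suspension went into 1 mL potato dextrose broth or nutrient broth. Bacterial inoculum was 10⁴ CFU/mL. Compound was dissolved in methanol and tested at 0–100 μg/mL. Plates were incubated at 22–28 °C for 2–5 days against a compound-free growth control. MIC was the lowest concentration showing no growth.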

[2] = tested on: Fusarium oxysporum f. sp. lycopersici; assay: Antifungal activity against Fusarium oxysporum f. sp. lycopersici assessed as inhibition of microbial growth by microtiter broth dilution method; type: functional; summary of the method: as §2
Ilyonectria destructans = assay: Antifungal activity against Ilyonectria radicicola assessed as inhibition of microbial growth by microtiter broth dilution method; type: functional; summary of the method: as §2
[3] = tested on: Colletotrichum orbiculare; assay: Antifungal activity against Colletotrichum orbiculare assessed as inhibition of microbial growth by microtiter broth dilution method; type: functional; summary of the method: as §2
Botrytis cinerea = assay: Antifungal activity against Botryotinia fuckeliana assessed as inhibition of microbial growth by microtiter broth dilution method; type: functional; summary of the method: as §2
Cladosporium cucumerinum = assay: Antifungal activity against Cladosporium cucumerinum assessed as inhibition of microbial growth by microtiter broth dilution method; type: functional; summary of the method: as §2
Alternaria mali = assay: Antifungal activity against Alternaria mali assessed as inhibition of microbial growth by microtiter broth dilution method; type: functional; summary of the method: as §2
[4] = tested on: Colletotrichum orbiculare; assay: […] antifungal activity against Colletotrichum orbiculare on two-leaf stage cucumber plant assessed as inhibition of anthracnose development at 100 ug/mL; type: functional, organism-based
Summary of the method: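 Cucumber cv. Baekrokdadaki grown at 28 ± 2 °C. Compound in methanol, diluted in 0.1% Tween 20 to 10–500 µg/mL, sprayed on primary leaves 1 day before inoculation. Inoculum was 10⁶ conidia/mL in 0.05% Tween 20, followed by 24 h in a dew chamber at 28 °C. Lesions/cm² on secondary leaves counted at day 6. 6 plants/treatment, 3 replicates; Tween-only control.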

Xanthomonas vesicatoria = assay: Antibacterial activity against Xanthomonas vesicatoria assessed as inhibition of microbial growth by microtiter broth dilution method; type: functional; summary of the method: as §1
Ralstonia solanacearum = assay: Antibacterial activity against Ralstonia solanacearum assessed as inhibition of microbial growth by microtiter broth dilution method; type: functional; summary of the method: as §3
[5] = tested on: Pectobacterium carotovorum subsp. carotovorum; assay: Antibacterial activity against Pectobacterium carotovorum subsp. carotovorum assessed as inhibition of microbial growth by microtiter broth dilution method; type: functional; summary of the method: as §1

N#Cc1c(Cl)c(Cl)c(Cl)c(C#N)c1Cl
inhibition [1]: Active

O=C(O)C/C=C/c1ccccc1
MIC (Bacillus subtilis): 3 µg/mL
MIC (Saccharomyces cerevisiae): > 100 µg/mL
MIC (Candida albicans): > 100 µg/mL
MIC (Rhizoctonia solani): 30 µg/mL
MIC (Sclerotinia sclerotiorum): > 100 µg/mL
MIC (Globisporangium ultimum): 0.5 µg/mL
MIC (Phytophthora capsici): 30 µg/mL
MIC (Pyricularia grisea): 10 µg/mL
MIC [2]: > 100 µg/mL
MIC (Ilyonectria destructans): 30 µg/mL
MIC [3]: 3 µg/mL
MIC (Botrytis cinerea): > 100 µg/mL
MIC (Cladosporium cucumerinum): 30 µg/mL
MIC (Alternaria mali): 30 µg/mL
inhibition [1]: Active
inhibition [4]: Active
MIC (Xanthomonas vesicatoria): 10 µg/mL
MIC (Ralstonia solanacearum): 0.5 µg/mL
MIC [5]: 1 µg/mL
